We go through 21 compounds from ChEMBL document CHEMBL1157455, “Synthesis and anti-hepatitis B virus evaluation of novel ethyl 6-hydroxyquinoline-3-carboxylates in vitro” (Bioorg Med Chem, 2008).

Activity calls are given as the source filed them. No cut-off for these calls is given here.

Data set [1] is described as follows: Cytotoxicity against human HepG2.2.15 cells after 9 days by MTT assay. Type of data set: cell-based, HepG2 2.2.15. The settings on record: read-out: TC50. The procedure, abridged: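 HepG2.2.15 cells were treated as in the antiviral assay (RPMI 1640, 2% FBS, daily renewal), with untreated controls on each plate. Viability after 9 days of treatment was read from neutral red uptake as absorbance at 510 nm relative to untreated cells. TC50 is the 50% cytotoxic concentration.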
(In general: Tetrazolium dyes change colour on reduction, which living cells bring about.)

Data set [2] has as its system Hepatitis B virus. Briefly: Antiviral activity against HBV assessed as inhibition of viral surface-antigen production by enzyme immunoassay. Type of data set: functional, organism-based. An outline of the steps: (§1)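 Confluent HepG2.2.15 cells were treated with varied doses in RPMI 1640 plus 2% FBS, with fresh medium and drug each day for 8 days. Secreted HBeAg or HBsAg in the supernatant was measured by semiquantitative enzyme immunoassay, giving a 50% inhibitory concentration (IC50).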

In data set [3] the test system is Hepatitis B virus. Briefly: Antiviral activity against HBV assessed as inhibition of viral DNA replication by Southern blot. Type of data set: functional, organism-based. The procedure, abridged:
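Confluent HepG2.2.15 cultures were dosed across a range of concentrations in RPMI 1640 with 2% FBS. Medium and compound were renewed daily for 8 days. Intracellular HBV DNA was quantified by Southern blot hybridization and IC50 was taken as the 50% inhibitory concentration.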

Data set [4] is described as follows: Selectivity index, ratio of TC50 for human HepG2.2.15 cells to IC50 for HBV surface antigen production. An outline of the steps:
(§2)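 SI = TC50/IC50. TC50 is the 50% cytotoxic concentration in HepG2.2.15 cells by neutral red uptake after 9 days. IC50 comes from the 8-day HepG2.2.15 treatment in RPMI 1640 with 2% FBS, read by Southern blot for DNA or by enzyme immunoassay for secreted HBeAg or HBsAg.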

A short description of data set [5]: Selectivity index, ratio of TC50 for human HepG2.2.15 cells to IC50 for HBV DNA replication. The procedure, abridged: as §2
A short description of data set [6]: Selectivity index, ratio of TC50 for human HepG2.2.15 cells to IC50 for HBV e-antigen production. The procedure, abridged:
as §2

Data set [7] concerns Hepatitis B virus. Briefly: Antiviral activity against HBV assessed as inhibition of viral e-antigen production by enzyme immunoassay. It counts as functional, organism-based. An outline of the steps:
as §1

For data set [8], the system named is Hepatitis B virus. Briefly: Antiviral activity against HBV assessed as inhibition of viral surface-antigen production at <60 uM by enzyme immunoassay. It counts as functional, organism-based.

`CCOC(=O)c1cc2c(Cn3ccnc3)c(O)c(OC)cc2nc1CSc1ccc(OC)c(OC)c1`: the CC50 at 216 h in data set [1] came to 189 µM.
A word on the IC50: it is the midpoint of a concentration-inhibition curve. For the compound `CCOC(=O)c1cc2c(CN(C)C)c(O)c(OC)cc2nc1CSc1ccc(F)cc1`, the IC50 in data set [2] amounted to 17.4 µM; in data set [3] it was 32.8 µM. For the same compound, the Ratio came out at 6.9 in data set [4] and 3.7 in data set [5]. Besides, in data set [1], the CC50 at 216 h was 120 µM.
With `CCOC(=O)c1cc2c(Cn3ccnc3)c(O)c(OC)cc2nc1CSc1cccc(OC)c1`, the Ratio in data set [6] was found to be 2.9. Further, the IC50 in data set [7] is 65.1 µM. Further, the CC50 at 216 h in data set [1] stood at 186 µM.
Regarding `CCOC(=O)c1cc2c(CN3CCN(C)CC3)c(O)c(OC)cc2nc1CSc1ccc(F)c(F)c1`, the IC50 in data set [2] was found to be 11.2 µM. Besides, the Ratio in data set [4] turned out to be 4.9. Besides, the CC50 at 216 h in data set [1] amounted to 55.3 µM.
For `CCOC(=O)c1cc2c(CN(C)C)c(O)c(OC)cc2nc1C[S+]([O-])c1ccc(F)cc1` (configuration not stated), the IC50 stood at 36.5 µM in data set [2] and 21.9 µM in data set [3]. Besides, the Ratio in data set [4] is given as 2.5; in data set [5] it was 4.1. Also, the CC50 at 216 h in data set [1] was 90.4 µM.
Take `CCOC(=O)c1cc2c(Cn3ccnc3C)c(O)c(OC)cc2nc1CSc1ccc(F)cc1`: the values for the Ratio in data set [6] and in data set [5] were 4.8 and 2.6, respectively. Moreover, the figures for the IC50 in data set [7] and in data set [3] were 16.2 µM and 30.6 µM, respectively. The CC50 at 216 h in data set [1] is 78.5 µM.
For the compound `CCOC(=O)c1cc2c(Cn3ccnc3)c(O)c(OC)cc2nc1CSc1ccc(F)c(F)c1`, the results for the Ratio in data set [6] and in data set [5] were 8.1 and 14.1, respectively. For the same compound, the IC50 came out at 16.4 µM in data set [7] and 9.4 µM in data set [3]. Moreover, the CC50 at 216 h in data set [1] is 133 µM.
In the case of `CCOC(=O)c1cc2c(CN3CCCCC3)c(O)c(OC)cc2nc1CSc1ccc(F)c(F)c1`, the IC50 in data set [3] stood at 24.1 µM. The CC50 at 216 h in data set [1] was 135 µM. In addition, the Ratio in data set [5] was 5.6.
The matching figures for `CCOC(=O)c1cc2c(Cn3ccnc3)c(O)c(OC)cc2nc1C[S+]([O-])c1ccc(F)c(F)c1` (configuration not stated): 12.5 µM, 90.8 µM and 7.3.
Consider `CCOC(=O)c1cc2c(CN3CCOCC3)c(O)c(OC)cc2nc1CSc1ccc(F)c(F)c1`, for which the IC50 was 5.8 µM in data set [2] and 10.9 µM in data set [7]. The Ratio in data set [6] is 7.3; in data set [4], 13.7. Moreover, in data set [1], the CC50 at 216 h turned out to be 79.7 µM.
Regarding `CCOC(=O)c1cc2c(Cn3ccnc3)c(O)c(OC)cc2nc1CSc1ccc(F)cc1`, the IC50 in data set [2] was determined as 42.8 µM; in data set [3] it was 41.7 µM. In addition, the figures for the Ratio in data set [4] and in data set [5] were 6 and 6.2, respectively. Moreover, the CC50 at 216 h in data set [1] is 202 µM.
For `CCOC(=O)c1cc2c(Cn3ccnc3)c(O)c(OC)cc2nc1C[S+]([O-])c1ccc(F)cc1` (configuration not stated), the IC50 in data set [2] was found to be 26.2 µM; in data set [7], 98.1 µM; in data set [3] it was 4.7 µM. In addition, the Ratio in data set [6] is recorded as 1.6; in data set [4], 6.1; in data set [5], 34.1. Besides, the CC50 at 216 h in data set [1] amounted to 160 µM.
Consider `CCOC(=O)c1cc2c(CN3CCCC3)c(O)c(OC)cc2nc1C[S+]([O-])c1ccc(F)c(F)c1` (configuration not stated), for which the concentration for half-maximal inhibition (IC50) in data set [3] stood at 5.3 µM. In addition, in data set [1], the CC50 at 216 h came out at 16.5 µM. Besides, the Ratio in data set [5] was found to be 3.1.
As for `CCOC(=O)c1cc2c(CN3CCCCC3)c(O)c(OC)cc2nc1CSc1ccccc1`, in data set [3], the half-inhibitory concentration (IC50) worked out at 45.2 µM. Further, the result in data set [8] was inactive. In addition, the CC50 at 216 h in data set [1] turned out to be 60.7 µM. In data set [5], the Ratio is recorded as 1.3.
As to `CCOC(=O)c1cc2c(Cn3ccnc3)c(O)c(OC)cc2nc1C[S+]([O-])c1cccc(OC)c1` (configuration not stated), the concentration for half-maximal inhibition (IC50) in data set [2] came out at 33.1 µM. In data set [4], the Ratio stood at 5.9. Also, the CC50 at 216 h in data set [1] amounted to 194 µM.
With `CCOC(=O)c1cc2c(CN3CCCC3)c(O)c(OC)cc2nc1C[S+]([O-])c1ccccn1` (configuration not stated), in data set [1], the CC50 at 216 h came out at 9.4 µM.
Turning to `CCOC(=O)c1cc2c(CN3CCCC3)c(O)c(OC)cc2nc1CSc1ccc(F)cc1`, the IC50 in data set [2] amounted to 8.5 µM; in data set [7], 9.3 µM; in data set [3], 10.2 µM. Besides, the Ratio in data set [6] stood at 5.1; in data set [4], 5.6; in data set [5], 4.6. For the same compound, the CC50 at 216 h in data set [1] is 47.3 µM.
As to `Nc1ccn([C@@H]2CS[C@H](CO)O2)c(=O)n1` [LAMIVUDINE], the IC50 in data set [3] worked out at 311 µM. Moreover, the CC50 at 216 h in data set [1] came to 2210 µM. The Ratio in data set [5] is given as 7.1.
As to `CCOC(=O)c1cc2c(CN3CCCC3)c(O)c(OC)cc2nc1C[S+]([O-])c1ccc(F)cc1` (configuration not stated), the results for the IC50 in data set [2], in data set [7] and in data set [3] were 25.1 µM, 21.1 µM and 10.7 µM, respectively. The Ratio turned out to be 7.9 in data set [6], 6.6 in data set [4] and 15.5 in data set [5]. Besides, the CC50 at 216 h in data set [1] was 166 µM.
Turning to `CCOC(=O)c1cc2c(CN(C)C)c(O)c(OC)cc2nc1CSc1ccccc1OC`, in data set [6], the Ratio was found to be 2.9. In data set [7], the IC50 was 20.5 µM. The CC50 at 216 h in data set [1] was 58.5 µM.
`CCOC(=O)c1cc2c(CN3CCCC3)c(O)c(OC)cc2nc1CSc1ccccn1`: the CC50 at 216 h in data set [1] was 17.5 µM.
